# Rows were chosen to be rich in hits. Some 4.8% of all compounds tested hit in one or more screens of this group.
# CSC inhib = blocks cancer stem cells | inhibition, % at 7.5 µM | AID 2717 | actives 1.1% (n = 300,000) | cancer stem cell-like cells viability, luminescence; in the data active = inhibition above about 75%; tested in HMLE shEcad cells
# WT yeast gro inh = growth inhibition of WT yeast, mitochondrial fusion screen | mitochondrial fusion phenotypic screen, WT strain | inhibition, % at 10 µM | actives 2.1% (n = 190,000) | AID 1362; in the data active = inhibition above about 58%; tested in S. cerevisiae
# Mot1-301 SUMO = SUMOylation pathway inhibition by Mot1-301 growth rescue; S. cerevisiae Mot1-301 growth rescue, ATP luminescence, 38.5C; percent above DMSO median, 100 means doubled; growth rescue, % at 18.8 µM; actives 1% (n = 320,000);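 active = every valid replicate shows activation above 250% relative to neutral control wells; inactive = the rest, any valid replicate at or below 250%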;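 note: OY570 slx delta 5 strain wells were the positive control but not used for scaling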
# Beta apoptosis = beta cell apoptosis inhibition. INS-1E cytokine-induced death, ATP luminescence, 48 h; percent of positive-control rescue, neutral wells zero. protection from apoptosis, % (test concentration not listed). actives 0.8% (n = 300,000);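 active = Every replicate reaches about 75%, or at least half do and their mean reaches it too, limit read from the data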;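 note: 0% = cytokine-treated negative control wells and 100% = positive control rescue; higher means more ATP so stronger rescue from cytokine killing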
# Efflux pump mplx = inhibitors of Candida antifungal efflux pumps expressed in yeast. S. cerevisiae Candida pump triplex, Nile Red efflux. inhibition, % at 10 µM. actives 0.44% (n = 330,000). AID 485275;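 active = plate passing quality check with inhibition over a set limit, or well fluorescence over plate mean plus 4 SD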;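 note: Nile Red retained in pooled yeast measured as flow cytometry median fluorescence; 0% = buffer negative control and 100% = Enniatin B positive control; higher means more Nile Red kept so more efflux inhibition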
# T cruzi repl = T. cruzi replication inhibition; T. cruzi beta-gal in NIH3T3, luminescence, 90 h; inhibition, % (no concentration beside the values); actives 1.4% (n = 300,000); AID 1885;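 active = mean inhibition across valid replicates above about 55%, limit read from the data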;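 note: signal also drops with host cell toxicity which is not excluded here; 0% = plate median of DMSO wells and 100% = zero luminescence signal; higher percent means less beta-gal luminescence so fewer parasites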
#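 System: Mouse NIH/3T3 fibroblasts infected with β-gal-expressing T. cruzi Tulahuen C4 | Quantity: NIH/3T3 cells, 5,000 per well | Reagent: 5000 reporter trypomastigotes per well | Dosing: Compound pinned at 50 nL/well, DMSO | Schedule: 3 h host attachment, then at least 90 h co-culture | Detection: GalScreen luminescence, 60 min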
# An asterisk follows results filed as active; u = inconclusive; x = no result shown; + = active, no number.
SMILES,CSC inhib,WT yeast gro inh,Mot1-301 SUMO,Beta apoptosis,Efflux pump mplx,T cruzi repl
O=C(c1ccc([N+](=O)[O-])cc1)N(Cc1cccs1)C1CCS(=O)(=O)C1 (stereo not given),-10,x,195,-4,0,-11
COc1ccc(C)cc1NC(=O)C(Sc1nncn1C)c1ccccc1 (stereo not given),-3,1,-2,0,0,-1
COc1cc(C2C(C#N)=C(N)OC3=C2C(=O)CC(C)(C)C3)cc2c1OCO2 (stereo not given),-2,x,-1,-4,0,4
CN(C)c1nc(N/N=C/c2ccccc2O)nc(Nc2ccc(F)cc2)n1,-1,34,13,106*,0,28
O=C1c2cccc3cc([N+](=O)[O-])cc(c23)C(=O)N1c1nncs1,1,x,12,1,0,-3
CCN1C(=O)[C@H]2[C@@H](c3ccc(Cl)cc3)N3C(=O)CN(CCOC)C(=O)[C@@]3(Cc3ccccc3)[C@H]2C1=O,-3,x,-6,-2,0,0
Cc1ccc(Cl)c(OCCN2CCCC(C)C2)c1 (stereo not given),45,2,538*,-3,0,-26
NS(=O)(=O)c1ccc(N/N=C/c2cn(-c3ccccc3)nc2-c2ccccc2)c([N+](=O)[O-])c1,140*,41,-23,91*,0,40
N#Cc1cnn(-c2nc(SCc3ccccc3)nc3sc4c(c23)CCCC4)c1N,-3,3,-9,-4,0,60*
O=C(CSCc1cnn(-c2ccccc2)c1-n1cccc1)N1CCN(Cc2ccccc2)CC1,62,63*,-1,-4,0,45
Cc1cc2oc(=O)cc(CNc3ccccc3F)c2cc1O,30,x,-6,10,0,59*
O=[N+]([O-])c1c(Nc2ccccn2)cc(Cl)c2nonc12,96*,x,-24,115*,11*,60*
Cc1cc(SCC(=O)N/N=C/c2ccc(O)cc2O)c(C)cc1Br,96*,-12,4,55,0,62*
O=C(CCC(=O)c1ccccc1)NC1CCCN(Cc2ccccc2F)C1 (stereo not given),-15,x,-1,x,0,0
NS(=O)(=O)c1ccc(N2N=C(c3ccccc3)CC2c2ccc(F)cc2)cc1 (stereo not given),10,71*,-10,7,0,38
Cc1nc2c(-c3ccc(F)cc3)c(C)nn2c(C)c1CCC(=O)Nc1ccccc1,-2,x,127,8,-1,50
COC(=O)c1ccc(N2CCN(C)CC2)c(NC(=O)COc2cccc(C)c2)c1,-3,x,2,-16,1,8
Cc1ccc(NC2=C/C(=N/S(=O)(=O)c3cccs3)c3ccccc3C2=O)cc1,+,55,-12,103*,0,46
O=C(/C=C/c1ccccc1)NCC1(c2ccccc2)CCOCC1,-9,x,-19,-8,0,-11
COc1ccccc1-c1c(C)nn2c(N3CCOCC3)cc(C)nc12,4,x,-6,1,1,-1
Cn1nnc2ccccc2c1=O,-4,-9,2,5,0,-3
O=C(CN1C(=O)S/C(=C\C=C\c2ccccc2)C1=O)Nc1cccc(O)c1,93*,9,4,23,0,-19
CC(=O)OCc1ccccc1Sc1ccccc1C(=O)NCc1ccccc1,-11,x,4,-4,0,10
Cc1cc(N2CCCCC2)n2ncc(-c3ccc(Cl)cc3)c2n1,84*,58*,102,1,0,26
O=C(N/N=C/c1ccc(OCc2ccc(F)cc2)cc1)c1ccccc1,4,0,-18,-4,0,-13
SMILES,CSC inhib,WT yeast gro inh,Mot1-301 SUMO,Beta apoptosis,Efflux pump mplx,T cruzi repl
COC(=O)c1sc(NC(=O)c2ccc([N+](=O)[O-])o2)c(C#N)c1C,x,x,-8,24,0,57*
CCC(C)(C)NC(=O)CN(C(=O)c1snc(C(N)=O)c1N)c1ccc2c(c1)OCCO2,-5,73*,11,-6,0,-14
COc1ccc(/C(C)=N/NC(=S)Nc2cc(C)ccc2C)cc1,25,67*,12,2,0,35
CN(C)CCCN(C(=O)c1ccc(S(=O)(=O)N(C)C2CCCCC2)cc1)c1nc2ccc(F)cc2s1,-10,x,1,3,0,36
Cc1cc(NC(=O)CSc2nc(CC(C)(C)C)nc3c2c(=O)n(C)c(=O)n3C)no1,-3,15,9,2,0,19
c1ccc(Nc2ccccc2)cc1,11,x,17,-3,0,-1
CC(C)N(C(=S)NC1CCCCC1)c1ccccc1,-2,59*,1,-1,0,-9
CCOc1ccc(NC(=O)C2CC(=O)N(C(C)C)C2)cc1 (stereo not given),-4,63*,-10,-4,0,-5
CC1CCC2C(=O)N(c3ccc(NC4CCCCC4)c([N+](=O)[O-])c3)C(=O)C2C1 (stereo not given),76*,15,-5,-2,0,3
O=Cc1ccc(O)c2ncccc12,x,x,x,x,x,57*
Cc1ccc(C)c(C(=O)COC(=O)CN2C(=O)C3C4CCC(C4)C3C2=O)c1 (stereo not given),2,x,189,-2,0,1
Cc1cccc(C(=O)NC(=S)NNC(=O)COc2ccc(Cl)cc2)c1,x,64*,x,x,x,-5
O=C(O)CCn1cc(/C=C/C(=O)c2ccc(Cl)cc2)c(-c2ccc(Br)cc2)n1,106*,18,-4,-8,0,x
COc1ccc(C(=O)CCN2CCN(c3ccccc3F)CC2)cc1,u,2,616*,-12,0,63*
Cc1c2cnn(-c3ccccc3)c(=O)c2c(C)n1CCCC(=O)N1CCN(c2ncccn2)CC1,x,26,x,x,x,x
CCN1C(=O)C(CC(=O)Nc2ccc(F)cc2)N(CCCN2CCN(c3ccc(F)cc3)CC2)C1=S (stereo not given),105*,6,-12,-3,0,34
CCCCNc1cc(C)nc(NCc2ccccc2)n1,38,55,-1,104*,0,39
COc1ccc(CCC(=O)NC(C)c2ccccc2)cc1OC (stereo not given),8,x,-5,-4,0,-15
COc1ccc(/C=C/C(=O)OCC(=O)Nc2c(C)cccc2C)cc1,x,-1,x,-1,0,-4
O=C(NCCc1ccncc1)Nc1ccc(Cl)c(Cl)c1,8,2,11,-7,0,68*
Cc1ccc(C)c(NC(=O)c2nc(-c3ccccc3)n(-c3ccccc3)n2)c1,-8,18,8,5,0,-3
Cc1cc(C)c2c3c(sc2n1)C(c1cccc(F)c1)C(C#N)=C(N)O3 (stereo not given),28,10,-7,24,0,72*
